The results in this text go back to ChEMBL document CHEMBL1806477, “Discovery of novel imidazo[1,2-a]pyridines as inhibitors of the insulin-like growth factor-1 receptor tyrosine kinase” (Bioorg Med Chem Lett, 2011).

For series [1], the target named is Cyclin-dependent kinase 2 (Homo sapiens, UniProt P24941). Description: Inhibition of CDK2.
Series [2] addresses T1, Insulin-like growth factor 1 receptor (Homo sapiens, UniProt P08069). Put plainly: Inhibition of IGF1-induced autophosphorylation of human recombinant IGF1R expressed in mouse fibroblasts by high throughput assay.
In series [3] the target is T1, Insulin-like growth factor 1 receptor. Description: Inhibition of IGF1R.
Series [4] addresses T2, Insulin receptor (Homo sapiens, UniProt P06213). Description: Inhibition of insulin receptor.
Series [5] deals with T2, Insulin receptor. Description: Inhibition of insulin-induced autophosphorylation of human insulin receptor expressed in CHO cells. The format is cell-based. In outline: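 CHO cells transfected with the human insulin receptor gene, stimulated with insulin; the read-out is inhibition of receptor auto-phosphorylation.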
The target of series [6] is Mitogen-activated protein kinase 8 (Homo sapiens) (UniProt P45983). Put plainly: Inhibition of JNK1 at 1 uM.
Series [7] has as its target Mitogen-activated protein kinase 9 (Homo sapiens) (UniProt P45984). Put plainly: Inhibition of JNK2 at 1 uM.
In series [8] the target is T3, Mitogen-activated protein kinase 15 (Homo sapiens) (UniProt Q8TD08).
T3 sequence (whole entry): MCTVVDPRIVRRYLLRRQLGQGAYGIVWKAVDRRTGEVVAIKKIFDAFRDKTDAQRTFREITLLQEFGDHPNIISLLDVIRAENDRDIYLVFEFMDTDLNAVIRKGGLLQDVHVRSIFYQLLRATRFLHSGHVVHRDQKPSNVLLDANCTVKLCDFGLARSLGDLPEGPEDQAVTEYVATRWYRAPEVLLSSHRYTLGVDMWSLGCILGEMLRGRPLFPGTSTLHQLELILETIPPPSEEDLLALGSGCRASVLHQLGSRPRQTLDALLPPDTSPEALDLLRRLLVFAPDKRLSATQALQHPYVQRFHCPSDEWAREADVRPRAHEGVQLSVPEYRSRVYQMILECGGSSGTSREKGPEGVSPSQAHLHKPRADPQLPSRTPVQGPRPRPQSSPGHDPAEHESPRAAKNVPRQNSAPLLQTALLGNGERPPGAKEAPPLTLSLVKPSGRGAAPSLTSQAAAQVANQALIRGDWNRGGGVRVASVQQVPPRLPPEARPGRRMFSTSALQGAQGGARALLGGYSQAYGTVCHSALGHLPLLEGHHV
Put plainly: Inhibition of ERK8 at 1 uM.

A short description of series [9]: Plasma clearance in nude mouse at 4 umol/kg, iv and 10 umol/kg, po. The format is ADME, organism-based.
Series [10] in a line: Volume of distribution at steady state in nude mouse at 4 umol/kg, iv and 10 umol/kg, po. The format is ADME, organism-based. The settings on record: in vivo, read-out: Vdss.
Series [11] in a line: Terminal half life in nude mouse at 4 umol/kg, iv and 10 umol/kg, po. The format is ADME, organism-based. To be noted: in vivo, read-out: beta t1/2 (converted).
Series [12] can be described thus: Oral bioavailability in nude mouse at 10 umol/kg. The format is ADME, organism-based. The settings on record: in vivo.
The nature of series [13]: Plasma clearance in Han Wistar rat at 4 umol/kg, iv and 10 umol/kg, po. The format is ADME, organism-based. In outline: (§1)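 Male Han Wistar rats, each given an intravenous dose and a separate oral dose; parameters derived from the plasma concentration profiles.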
A short description of series [14]: Volume of distribution at steady state in Han Wistar rat at 4 umol/kg, iv and 10 umol/kg, po. The format is ADME, organism-based. To be noted: in vivo, read-out: Vdss. The gist of the method:
as §1

A short description of series [15]: Terminal half life in Han Wistar rat at 4 umol/kg, iv and 10 umol/kg, po. To be noted: in vivo, read-out: beta t1/2 (converted). The format is ADME, organism-based. In outline:
as §1

A short description of series [16]: Oral bioavailability in Han Wistar rat at 10 umol/kg. The format is ADME, organism-based. The settings on record: in vivo.
The nature of series [17]: Plasma clearance in Beagle dog at 0.8 umol/kg, iv and 10 umol/kg, po. The format is ADME, organism-based, Canis lupus familiaris. The gist of the method:
(§2)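 Values are means from two beagle dogs, one male and one female, each given an intravenous dose and an oral dose.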

Series [18] in a line: Volume of distribution at steady state in Beagle dog at 0.8 umol/kg, iv and 10 umol/kg, po. The format is ADME, organism-based, Canis lupus familiaris. The settings on record: in vivo, read-out: Vdss. The gist of the method:
as §2

Series [19] can be described thus: Terminal half life in Beagle dog at 0.8 umol/kg, iv and 10 umol/kg, po. To be noted: in vivo, read-out: beta t1/2 (converted). The format is ADME, organism-based, Canis lupus familiaris. In outline: as §2
Series [20] can be described thus: Oral bioavailability in Beagle dog at 10 umol/kg. The settings on record: in vivo. The format is ADME, organism-based, Canis lupus familiaris. In outline:
as §2

Series [21] is described as follows: Intrinsic clearance in mouse hepatocytes assessed per 10^6 cells. The format is ADME, cell-based, Liver, Hepatocyte.
Series [22] is described as follows: Intrinsic clearance in rat hepatocytes assessed per 10^6 cells. The format is ADME, cell-based, Liver, Hepatocyte.
The nature of series [23]: Intrinsic clearance in dog hepatocytes assessed per 10^6 cells. The format is ADME, cell-based, Canis lupus familiaris, Liver, Hepatocyte.
A short description of series [24]: Intrinsic clearance in human hepatocytes assessed per 10^6 cells. The format is ADME, cell-based, Liver, Hepatocyte.

T1 sequence (P08069 31-736 limits assumed): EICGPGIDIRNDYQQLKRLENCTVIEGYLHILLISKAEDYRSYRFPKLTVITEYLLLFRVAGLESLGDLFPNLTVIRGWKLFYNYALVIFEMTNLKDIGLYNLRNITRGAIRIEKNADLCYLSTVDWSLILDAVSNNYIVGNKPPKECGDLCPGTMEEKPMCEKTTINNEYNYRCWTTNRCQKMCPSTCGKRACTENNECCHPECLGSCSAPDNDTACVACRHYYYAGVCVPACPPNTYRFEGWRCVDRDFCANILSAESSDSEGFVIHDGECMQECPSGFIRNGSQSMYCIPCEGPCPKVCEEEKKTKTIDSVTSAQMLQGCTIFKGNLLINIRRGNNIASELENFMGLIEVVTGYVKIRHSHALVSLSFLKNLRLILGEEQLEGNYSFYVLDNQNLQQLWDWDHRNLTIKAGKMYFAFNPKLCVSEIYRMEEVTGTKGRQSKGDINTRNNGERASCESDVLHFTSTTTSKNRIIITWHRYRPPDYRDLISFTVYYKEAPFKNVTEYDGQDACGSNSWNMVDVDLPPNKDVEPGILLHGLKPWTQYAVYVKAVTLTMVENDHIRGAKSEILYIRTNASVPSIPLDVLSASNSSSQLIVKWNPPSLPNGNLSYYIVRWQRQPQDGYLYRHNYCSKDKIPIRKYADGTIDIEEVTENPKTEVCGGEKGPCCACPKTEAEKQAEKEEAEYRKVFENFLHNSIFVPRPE
T1 sequence (P08069 741-1367 limits assumed): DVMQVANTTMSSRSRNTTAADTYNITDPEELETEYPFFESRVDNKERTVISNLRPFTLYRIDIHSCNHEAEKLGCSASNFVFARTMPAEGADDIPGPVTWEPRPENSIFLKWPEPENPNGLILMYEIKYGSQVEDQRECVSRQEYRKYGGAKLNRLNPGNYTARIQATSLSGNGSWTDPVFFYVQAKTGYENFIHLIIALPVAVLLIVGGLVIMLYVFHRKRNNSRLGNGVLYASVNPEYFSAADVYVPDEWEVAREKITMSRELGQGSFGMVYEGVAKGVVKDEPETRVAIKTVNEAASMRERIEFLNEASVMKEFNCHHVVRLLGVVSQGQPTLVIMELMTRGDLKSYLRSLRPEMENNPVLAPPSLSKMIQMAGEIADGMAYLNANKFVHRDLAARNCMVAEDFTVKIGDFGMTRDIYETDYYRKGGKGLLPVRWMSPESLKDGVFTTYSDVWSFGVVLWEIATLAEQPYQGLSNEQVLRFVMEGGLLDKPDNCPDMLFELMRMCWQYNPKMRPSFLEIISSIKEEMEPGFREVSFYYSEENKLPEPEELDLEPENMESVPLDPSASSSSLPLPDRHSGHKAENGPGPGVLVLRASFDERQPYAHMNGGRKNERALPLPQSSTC
T2 sequence (P06213 28-758 limits assumed): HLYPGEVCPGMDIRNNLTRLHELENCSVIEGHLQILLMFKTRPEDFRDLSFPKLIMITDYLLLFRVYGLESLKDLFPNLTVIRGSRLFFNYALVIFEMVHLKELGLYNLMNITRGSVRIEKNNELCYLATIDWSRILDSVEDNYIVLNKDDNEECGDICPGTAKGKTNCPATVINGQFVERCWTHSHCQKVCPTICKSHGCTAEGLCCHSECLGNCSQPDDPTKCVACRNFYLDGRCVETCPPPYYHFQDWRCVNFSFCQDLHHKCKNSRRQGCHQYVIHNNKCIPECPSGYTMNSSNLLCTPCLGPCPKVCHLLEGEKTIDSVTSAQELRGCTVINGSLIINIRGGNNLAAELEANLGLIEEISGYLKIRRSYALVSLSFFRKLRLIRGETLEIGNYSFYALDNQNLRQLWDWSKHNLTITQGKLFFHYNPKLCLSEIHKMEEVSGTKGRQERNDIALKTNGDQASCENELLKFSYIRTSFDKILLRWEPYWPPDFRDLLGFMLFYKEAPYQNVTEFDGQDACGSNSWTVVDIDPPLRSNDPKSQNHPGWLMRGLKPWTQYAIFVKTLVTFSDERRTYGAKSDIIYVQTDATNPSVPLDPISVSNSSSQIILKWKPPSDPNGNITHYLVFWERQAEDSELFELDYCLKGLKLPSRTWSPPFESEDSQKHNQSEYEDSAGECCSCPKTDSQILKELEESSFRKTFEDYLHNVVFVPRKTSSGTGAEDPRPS
T2 sequence (P06213 763-1382 limits assumed): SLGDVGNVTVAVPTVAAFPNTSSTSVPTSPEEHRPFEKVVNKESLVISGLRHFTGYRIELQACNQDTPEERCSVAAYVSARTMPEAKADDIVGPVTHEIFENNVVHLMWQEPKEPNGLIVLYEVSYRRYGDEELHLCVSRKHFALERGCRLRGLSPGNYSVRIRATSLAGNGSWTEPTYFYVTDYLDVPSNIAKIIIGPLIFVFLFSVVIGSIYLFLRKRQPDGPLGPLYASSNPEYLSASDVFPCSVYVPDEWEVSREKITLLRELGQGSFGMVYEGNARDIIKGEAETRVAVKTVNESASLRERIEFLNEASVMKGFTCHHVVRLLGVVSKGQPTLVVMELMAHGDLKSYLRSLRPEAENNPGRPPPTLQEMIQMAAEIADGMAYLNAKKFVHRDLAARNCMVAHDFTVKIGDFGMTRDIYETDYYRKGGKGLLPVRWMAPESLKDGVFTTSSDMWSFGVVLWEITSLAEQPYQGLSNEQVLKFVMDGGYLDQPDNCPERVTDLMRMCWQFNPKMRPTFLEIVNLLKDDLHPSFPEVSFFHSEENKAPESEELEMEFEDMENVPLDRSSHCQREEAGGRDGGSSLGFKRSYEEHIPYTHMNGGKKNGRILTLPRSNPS
Chain of Mitogen-activated protein kinase 9 (Homo sapiens) (P45984 whole entry, looked up): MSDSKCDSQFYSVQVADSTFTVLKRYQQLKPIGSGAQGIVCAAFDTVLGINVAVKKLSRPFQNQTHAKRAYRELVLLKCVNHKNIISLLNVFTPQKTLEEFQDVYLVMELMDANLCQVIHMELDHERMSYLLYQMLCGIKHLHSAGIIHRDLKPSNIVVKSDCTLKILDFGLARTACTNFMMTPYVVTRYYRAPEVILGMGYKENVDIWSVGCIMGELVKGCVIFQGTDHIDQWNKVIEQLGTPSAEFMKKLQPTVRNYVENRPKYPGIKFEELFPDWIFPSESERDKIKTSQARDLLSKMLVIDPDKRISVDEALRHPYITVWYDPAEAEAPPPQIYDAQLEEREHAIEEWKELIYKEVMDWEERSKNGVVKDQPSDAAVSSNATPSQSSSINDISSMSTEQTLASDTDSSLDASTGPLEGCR
Chain of Mitogen-activated protein kinase 8 (Homo sapiens) (P45983 whole entry): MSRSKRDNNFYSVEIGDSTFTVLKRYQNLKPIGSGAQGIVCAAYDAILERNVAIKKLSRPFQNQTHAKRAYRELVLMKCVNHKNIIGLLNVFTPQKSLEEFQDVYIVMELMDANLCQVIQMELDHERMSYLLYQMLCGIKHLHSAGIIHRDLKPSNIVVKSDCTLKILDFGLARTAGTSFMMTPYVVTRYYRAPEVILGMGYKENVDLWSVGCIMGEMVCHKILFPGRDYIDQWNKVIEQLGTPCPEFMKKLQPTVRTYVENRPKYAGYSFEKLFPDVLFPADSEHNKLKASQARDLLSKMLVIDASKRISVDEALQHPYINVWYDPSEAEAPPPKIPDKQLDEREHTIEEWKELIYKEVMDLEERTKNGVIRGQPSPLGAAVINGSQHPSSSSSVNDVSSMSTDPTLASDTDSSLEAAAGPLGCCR

Turning to `COc1cc(N2CCN(C(C)=O)CC2)ccc1Nc1ncc(OC)c(-c2cnc3ccccn23)n1`, the IC50 in series [1] was determined as 53000 nM; in series [2], 190 nM.

With `COc1cc(N2CCN(C(C)=O)CC2)ccc1Nc1ncc(Br)c(-c2cnc3ccccn23)n1`, the IC50 worked out at 3 nM in series [3], 1100 nM in series [1] and 9 nM in series [2].

Take `COc1cc(N2CCN(C(C)=O)CC2)ccc1Nc1ncc(C)c(-c2cnc3ccccn23)n1`: the IC50 in series [1] was determined as 10000 nM; in series [2], 92 nM.

With `COc1cc(N2CCN(C(C)=O)CC2)ccc1Nc1ncc(F)c(-c2cnc3ccccn23)n1`, the IC50 was 89 nM in [3], 2700 nM in series [1] and 130 nM in [2].

On to `COc1cc(N2CCN(C(C)=O)CC2)ccc1Nc1nccc(-c2cnc3ccccn23)n1`, for which the IC50 in series [3] is 450 nM; in series [1], over 100000 nM; in [2], 1340 nM.

Regarding `NS(=O)(=O)c1ccc(Nc2nccc(-c3cnc4ccccn34)n2)cc1`, the values for the IC50 in [3] and in [1] were 1260 nM and 1 nM, respectively.

Turning to `COc1cc(N2CCN(C(C)=O)CC2)ccc1Nc1ncc(C(F)(F)F)c(-c2cnc3ccccn23)n1`, the IC50 in series [1] worked out at 16000 nM.

As to `COc1cc(N2CCN(C(C)=O)CC2)ccc1Nc1ncc(C#N)c(-c2cnc3ccccn23)n1`, the IC50 stood at 27000 nM in series [1] and 170 nM in [2].

In the case of `COc1cc(N2CCN(C(C)=O)CC2)ccc1Nc1ncc(Cl)c(-c2cnc3ccccn23)n1`, the IC50 stood at 1100 nM in series [1], 9 nM in series [4] and 12 nM in [5]. Further, the inhibition in series [6], in [7] and in [8] was over 80% in each case. Besides, the clearance was 15 mL/min/kg in series [9], 6.5 mL/min/kg in series [13] and 4.7 mL/min/kg in [17]. The Vd was found to be 0.8 L/kg in [10], 0.7 L/kg in [14] and 1.9 L/kg in series [18]. The half-life in series [11] was 0.9 h; in series [15] it was 4.6 h; in series [19], 5.5 h. Moreover, the bioavailability in series [12] was 36%; in series [16], 49%; in [20] it was 30%. Further, the intrinsic metabolic clearance (hepatocyte CLint) in series [21] was found to be 32 µL/min/1e6 cells; in series [22] it was 15 µL/min/1e6 cells; in [23] it was 6.7 µL/min/1e6 cells; in series [24], 6.9 µL/min/1e6 cells.

For `CC(=O)N1CCN(c2ccc(Nc3nccc(-c4cnc5ccccn45)n3)cc2)CC1`, the IC50 amounted to 270 nM in series [3] and 78 nM in [1].
